Experimental findings from ChEMBL document CHEMBL4145471, “New 1,5 and 2,5-disubstituted tetrazoles-dependent activity towards surface barrier of Candida albicans” (Eur J Med Chem, 2018) are described below.

The structures appear in SMILES notation.

One may read the residual activity as the signal under treatment as a percentage of the control signal. The MIC is the smallest concentration in the dilution series that meets the test's criterion for growth inhibition.

Data set [1] relates to Candida albicans. As to the kind of experiment: Antifungal activity against Candida albicans ATCC 90028 at 2 ug/ml after 18 hrs relative to control. It is filed as functional. The procedure, abridged:
(§1)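 Planktonic broth microdilution per M27-A3 in MOPS-buffered RPMI 1640 (pH 7.0), final inoculum 1.8×10^3 cells/mL, compounds 0.0313–16 µg/mL from 1600 µg/mL stocks in ethanol or DMSO. Incubated at 35°C without agitation; OD405 read at 18 and 48 h. % inhibition was derived from test, sterility (no inoculum) and solvent growth-control wells. Amphotericin B at 0.5 µg/mL served as the 100% control.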

The subject of data set [2] is Candida albicans. As to the kind of experiment: Antifungal activity against Candida albicans ATCC 90028 at 0.0625 ug/ml after 18 hrs relative to control. The data set is classed as functional.
The test system of data set [3] is Candida albicans. As to the kind of experiment: Antifungal activity against Candida albicans ATCC 90028 at 0.0625 ug/ml after 48 hrs relative to control. It is filed as functional. The procedure, abridged: as §1
Data set [4] concerns Caco-2. As to the kind of experiment: Cytotoxicity against human Caco2 cells assessed as reduction in cell viability at 256 ug/ml after 18 hrs by XTT assay ralative to control. The data set is classed as cell-based. To be noted: caco-2, 18 h. The procedure, abridged:
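Caco-2 cells were exposed to compound at 256, 16 or 0.0313 µg/mL for 18 h, then given XTT reagent for 4–6 h. Absorbance was read at 475 nm with a 660 nm reference, and viability and toxicity were expressed as %. CC50 was taken as the concentration giving 50% viability loss. Means ± SD of three independent experiments, samples in duplicate.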
Background: Tetrazolium assays rely on reduction of a dye to a coloured formazan, in cell work by metabolically active cells.

The subject of data set [5] is Candida albicans. In words: Synergistic antifungal activity against Candida albicans ATCC 90028 at 80 ug/ml after 48 hrs in presence of 40 ug/ml fluconazol by checkerboard assay relative to control. The data set is classed as functional. The procedure, abridged: (§2)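 Checkerboard in C. albicans ATCC 90028, inoculum prepared per CLSI M27-A3 in RPMI. Fluconazole serially diluted 80-1.25 µg/mL across the plate against the partner compound at 80-1.25 µg/mL final. Incubated 48 h at 35°C. Metabolic activity read by XTT reduction at 475 nm (660 nm reference), given as % of the untreated growth control.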

In data set [6] the test system is Candida albicans. In words: Synergistic antifungal activity against Candida albicans ATCC 90028 at 80 ug/ml after 48 hrs in presence of 20 ug/ml fluconazol by checkerboard assay relative to control. The data set is classed as functional. The procedure, abridged: as §2
Data set [7] deals with Candida albicans. As to the kind of experiment: Synergistic antifungal activity against Candida albicans ATCC 90028 at 80 ug/ml after 48 hrs in presence of 1.25 ug/ml fluconazol by checkerboard assay relative to control. The data set is classed as functional. The procedure, abridged: as §2
Data set [8] has as its system Candida albicans. In words: Synergistic antifungal activity against Candida albicans ATCC 90028 at 40 ug/ml after 48 hrs in presence of 2.5 ug/ml fluconazol by checkerboard assay relative to control. The data set is classed as functional. The procedure, abridged:
(§3)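 Checkerboard microdilution (M27-A3) on C. albicans ATCC 90028 in RPMI 1640: fluconazole (80-1.25 µg/mL) crossed with tetrazole (80-1.25 µg/mL final), incubated at 35°C for 48 h. Growth by OD405 at 18 and 48 h, endpoint taken as 100% inhibition. FIC index = sum of the two agents' FICs; <1 synergism, >1 antagonism.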

In data set [9] the test system is Candida albicans. As to the kind of experiment: Synergistic antifungal activity against Candida albicans ATCC 90028 at 20 ug/ml after 48 hrs in presence of 10 ug/ml fluconazol by checkerboard assay relative to control. It is filed as functional. The procedure, abridged: as §2
Data set [10] concerns Candida albicans. In words: Synergistic antifungal activity against Candida albicans ATCC 90028 at 20 ug/ml after 48 hrs in presence of 5 ug/ml fluconazol by checkerboard assay relative to control. The data set is classed as functional. The procedure, abridged:
as §2

The test system of data set [11] is Candida albicans. In words: Synergistic antifungal activity against Candida albicans ATCC 90028 at 20 ug/ml after 48 hrs in presence of 2.5 ug/ml fluconazol by checkerboard assay relative to control. The data set is classed as functional. The procedure, abridged: as §3
In data set [12] the test system is Candida albicans. As to the kind of experiment: Synergistic antifungal activity against Candida albicans ATCC 90028 at 20 ug/ml after 48 hrs in presence of 1.25 ug/ml fluconazol by checkerboard assay relative to control. The data set is classed as functional. The procedure, abridged: as §2
The test system of data set [13] is Candida albicans. In words: Synergistic antifungal activity against Candida albicans ATCC 90028 at 10 ug/ml after 48 hrs in presence of 2.5 ug/ml fluconazol by checkerboard assay relative to control. The data set is classed as functional. The procedure, abridged: as §3
The subject of data set [14] is Candida albicans. As to the kind of experiment: Synergistic antifungal activity against Candida albicans ATCC 90028 at 5 ug/ml after 48 hrs in presence of 80 ug/ml fluconazol by checkerboard assay relative to control. The data set is classed as functional. The procedure, abridged:
as §2

Data set [15] relates to Candida albicans. As to the kind of experiment: Synergistic antifungal activity against Candida albicans ATCC 90028 at 1.25 ug/ml after 48 hrs in presence of 1.25 ug/ml fluconazol by checkerboard assay relative to control. It is filed as functional. To be noted: ATCC 90028, 48 h, read-out: GI. The procedure, abridged:
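Checkerboard per M27-A3 against ATCC 90028: fluconazole at 80–1.25 µg/mL horizontally and partner compound at 80–1.25 µg/mL vertically, 100 µL yeast inoculum per well, 35°C for 48 h. After 48 h, metabolic activity was measured by XTT reduction at 475 nm (660 nm reference) relative to untreated growth control. FIC index is the sum of the FICs; <1 was defined as synergism and >1 as antagonism.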

Data set [16] concerns Candida albicans. As to the kind of experiment: Antifungal activity against Candida albicans ATCC 90028 assessed as inhibition of metabolic activity at 10 ug/ml after 48 hrs in presence of 1.25 ug/ml fluconazol by XTT assay relative to control. The data set is classed as functional. The note with it: values are per cent of control. The procedure, abridged:
(§4)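 Checkerboard against strain ATCC 90028, inoculum per M27-A3: fluconazole 80-1.25 µg/mL on one axis, tetrazole 80-1.25 µg/mL on the other. Plates at 35°C for 48 h, then XTT metabolic reduction read at 475 nm (660 nm reference). Activity is the drop in mean absorbance against untreated growth control. FICs and their summed FIC index are taken at 50% reduction in metabolic activity.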

Data set [17] relates to Candida albicans. As to the kind of experiment: Antifungal activity against Candida albicans ATCC 90028 assessed as inhibition of metabolic activity at 2.5 ug/ml after 48 hrs in presence of 1.25 ug/ml fluconazol by XTT assay relative to control. It is filed as functional. To be noted: values are per cent of control. The procedure, abridged: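 C. albicans ATCC 90028 in checkerboard: fluconazole serial dilutions (80-1.25 µg/mL) crossed with tetrazole (80-1.25 µg/mL final), M27-A3 inoculum in RPMI 1640, 35°C for 48 h. Metabolic activity measured by XTT reduction, read at 475 nm (660 nm reference). Activity expressed relative to untreated growth control absorbance.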

For data set [18], the system named is Candida albicans. As to the kind of experiment: Antifungal activity against Candida albicans ATCC 90028 assessed as inhibition of metabolic activity at 1.25 ug/ml after 48 hrs in presence of 40 ug/ml fluconazol by XTT assay relative to control. The data set is classed as functional. To be noted: values are per cent of control. The procedure, abridged: as §4

Data set [19] has as its system Candida albicans. In words: Antifungal activity against Candida albicans ATCC 90028 after 48 hrs assessed as fluconazol MIC by XTT assay. It is filed as functional. To be noted: ATCC 90028, 48 h. The procedure, abridged:
as §4

The subject of data set [20] is Candida albicans. As to the kind of experiment: Antifungal activity against Candida albicans ATCC 90028 assessed as metabolic activity at 80 ug/ml after 48 hrs in presence of 10 ug/ml fluconazol by XTT assay relative to control.
For data set [21], the system named is Candida albicans. In words: Antifungal activity against Candida albicans ATCC 90028 assessed as metabolic activity at 80 ug/ml after 48 hrs in presence of 1.25 ug/ml fluconazol by XTT assay relative to control.

`CCOC(=O)CCn1nnc(-c2ccccc2)n1`: the Activity in data set [1] is 99.35%; in [2], 99.57%; in data set [3], 99.12%; in data set [4], 45.49%. The “growth inhibition (GI)” value in [5] is 99.34%; in [6] it was 99.59%; in [7], 99.97%; in [8] it was 99.74%; in data set [9], 99.52%; in data set [10], 98.72%. The “growth inhibition (GI)” value in data set [11] is 99.63%; in data set [12] it was 99.79%; in [13], 99.62%; in data set [14], 99.61%. For the same compound, the inhibition of growth at 1.25 µg/mL in [15] was determined as 99.8%. Moreover, the residual activity in [16] is reported as 90.58%; in data set [17] it was 90.2%; in [18] it was 86.85%. Moreover, in data set [19], the MIC was 1.25 µg/mL. Also, the Metabolic activity in [20] came to 52.64%; in data set [21] it was 41.98%.
`ClCCCn1nnnc1-c1ccccc1Cl`: the Activity was 97.4% in data set [1], 99.9% in [2], 99.34% in data set [3] and 63.27% in [4]. Besides, the “growth inhibition (GI)” value in [5] was found to be 99.79%; in data set [6], 99.74%; in [7], 100%; in [8], 99.14%; in data set [9] it was 99.73%; in [10], 99.02%. In addition, the “growth inhibition (GI)” value in data set [11] stood at 99.25%; in [12], 100%; in data set [13], 99.41%; in [14], 99.34%. Besides, in [15], the inhibition of growth at 1.25 µg/mL is 99.7%. Also, the residual activity in data set [16] turned out to be 73.65%; in data set [17] it was 0%; in data set [18] it was 81.57%. Moreover, the MIC in [19] was determined as 1.25 µg/mL. Moreover, the Metabolic activity is reported as 73.98% in data set [20] and 2.6% in data set [21].
With `Cc1ccc(-c2nnn(CCCN3CCOCC3)n2)cc1`, the Activity in [1] was found to be 95.72%; in [2], 99.5%; in data set [3], 99.03%; in data set [4] it was 13.04%. Also, the “growth inhibition (GI)” value in data set [5] is 99.21%; in data set [6], 99.71%; in data set [7], 98.77%; in data set [8] it was 99.77%; in data set [9], 99.32%; in data set [10], 98.27%. Besides, the “growth inhibition (GI)” value is listed as 99.31% in [11], 98.75% in [12], 98.46% in data set [13] and 99.47% in data set [14]. Also, in data set [15], the inhibition of growth at 1.25 µg/mL amounted to 99%. For the same compound, the residual activity in data set [16], in data set [17] and in [18] was 100% in each case. For the same compound, the MIC in [19] was 10 µg/mL. Also, the Metabolic activity in [20] stood at 11.87%; in [21], 100%.
